Measured values from the EternaBench riboswitch data.

Tested on: MS2 coat protein
Assay: apparent Kd, MS2 coat protein; higher = weaker binding; RNA-MaP array; FMN 200 µM where present
Outline: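 Binding was read on Illumina sequencing-chip clusters where stalled E. coli RNA polymerase had transcribed each design. A titration of SNAP-549-labelled MS2 coat protein began at 0.7 or 1.5 nM and doubled to 3 µM, once without ligand and once with constant ligand, in 100 mM Tris-HCl pH 7.5, 80 mM KCl, 4 mM MgCl2, BSA, DTT, yeast tRNA and Tween-20. The apparent Kd is the median of filtered per-cluster binding-curve fits, based on green signal normalised to red-channel RNA signal and control-cluster median Fmax.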

[1] = designed as: ON switch for flavin mononucleotide, no ligand
[2] = ligand present: flavin mononucleotide, designed as: ON switch for flavin mononucleotide
[3] = designed as: OFF switch for flavin mononucleotide, no ligand
[4] = ligand present: flavin mononucleotide, designed as: OFF switch for flavin mononucleotide

| Sequence | apparent Kd [1] | apparent Kd [2] | apparent Kd [3] | apparent Kd [4] |
| --- | --- | --- | --- | --- |
| GGGUACAUCGGAGGAUAUCAUGUAAAUACAUGAGGAUCACCCAUGUCGAUGGAGACAACGGAGAUUGAGAAGGCCGAUGUACCG | 952 nM | 108 nM |  |  |
| GACAUUGGCAAGAAGGCAAACAUGAGGAUCACCCAUGUUCUGUAUGUAUAUUGAGGAUAUUGCCAAUGUAUGUGGAUCACCCAA |  |  | 9.44 nM | 8.28 nM |
| CACGAUGAUGUAGGAUAUAUGCUGGAAUACAGCAUAGAAGGACAUGAGGAUCACCCAUGUUAAGUGCCUCCAAAUAACAUCGUG |  |  | 15.7 nM | 21.7 nM |
| GUCAGCUCGUGAGGAUAUACAACACUGCUUCGGCAGUGUAUUAAGAUCACAUGAGGAUCACCCAUGUAGAAGGCAAGAGCUGAU |  |  | 13.2 nM | 227 nM |
| UAAAGUGUGGAGGAUAUGGACCGCGCUAGUGGUCCAGAAGGUCAAACAUGAGGAUCACCCAUGUCCCGUGAUUA |  |  | 54.5 nM | 67.7 nM |
| GUAGAGUAAGGAUAUGGUGAAUAGGAUAGAAUGGUUAGAAACUAGAAGGUACAUGAGGAUCACCCAUGUAAUGU |  |  | 21.7 nM | 20.7 nM |
| CAAUUUAGCGAGAAGGAGCGCCCGUAGGUACAUGAGGAUCACCCAUGUCCUUUGUGCUCUACGCGCUAGGAUAUCGAUAAACAG |  |  | 20.9 nM | 116 nM |
| AGUAAGCUUGAGAAGGUGAAGUGGAAACAUGAGGAUCACCCAUGUAUUAGGAAGCCUGGUUUUGUCAAGGAUAUCGGGUUUACA | 12.2 nM | 12.6 nM |  |  |
| GUCGUGUGAGGAUAUGAUUGUACGGCAGACUAGCGUCUGCUUCAGAAGGCACAUGAGGAUCACCCAUGUUUGUC |  |  | 18.6 nM | 34.4 nM |
| CGGAUGUGAGGAUAUACAUGAGGAUCACCCAUGUGUGCCAGCUAGCUGACUGGCACUUGUAGAAGGCACGUCUG |  |  | 10.8 nM | 22 nM |
| AUUGGUUAAGGAUAUCCCUUAGCAGACAUGAGGAUCACCCAUGUCGUCAUGAGGCCAGGCGGAGAAGGUGACUAAU |  |  | 55.4 nM | 35.8 nM |
| GUAACAUGAGGAUCACCCAUGUAUAGAACGCUUAAUAGAUCUGAGGAUAUACUAGAAUUUACGUAGUAGAAGGCAGUGGGUACA | 35.9 nM | 26.9 nM |  |  |
| AAUAUAAAGAGCUGGUAAAACUCAACAUGAGGAUCACCCAUGUAGGAUAUCAGCACGAUAAGUGCUGAGAAGGACAUCCAGCUC |  |  | 16.3 nM | 17.1 nM |
| AAAAAGUGAGGAUAUGCUGCUCGUCACUUGCGUGAUGAGUAGCAGAAGGCACAUGAGGAUCACCCAUGUAAAGA |  |  | 39 nM | 49.7 nM |
| GGGUGACAUGAGGAUCACCCAUGUCAGGAUAUGCUUGAGCUUGAGAAAUCGAGUUCGAGUAGAAGGGACUGCCC |  |  | 47.3 nM | 72.3 nM |
| AUUUGAAUCGUAGGAUAUCGCUUAAAUUUACCACGAGAAGGACGAACAUGAGGAUCACCCAUGUAUCAUGGUGUAGAUAAUUUG |  |  | 68.2 nM | 249 nM |
| AUGUUACAUGAGGAUCACCCAUGUGAGGAUAUGUGUAUCCCUAAAAAAGUGUGGGACCAUAGAAGGCACUUGGA |  |  | 62.9 nM | 98.1 nM |
| GGGCCGGUGGAGAAGGAGCUCACGUAACGUAGGCUAGGAUAUCCACAUGAGGAUCACCCAUGUGGGAAUAUCUGAUUUUCACAG |  |  | 4.01 nM | 4.88 nM |
| UGGUGGAAGCAGGAUAUGCUAGAAGUGUAGAAUGCAGAAGGGCUAACAUGAGGAUCACCCAUGUAAGAGGUGUU |  |  | 319 nM | 237 nM |
| AUACAUGAGGAUCACCCAUGUUACUGGGUCUUAAUAGAACGUAGAAGGAUGAUUUUAUAAAUAACAUAGGAUAUACAAUAUUGU |  |  | 181 nM | 105 nM |
| AGCGGCGCGGGCCACCGCAAAACCAGAAGGACAUGAGGAUCACCCAUGUAACAAAACAGGGCGGUGUAGGAUAUGGCAGACCCG |  |  | 14.7 nM | 23.8 nM |
| UAUAUAUAGUAAGGAUAUGUAUUAAUCUUAUAAACAGAAGGUACUGACAUGAGGAUCACCCAUGUUUUAGUGUGGGCAUGUAGA |  |  | 78.1 nM | 103 nM |
| AAAAAAAAAACAUAGGAUAUCCGGGCCGGGACAUGAGGAUCACCCAUGUCAAAAAAAAUUGGCCCGGAGAAGGAUGAAAAAAAAAA | 15.5 nM | 14.9 nM |  |  |
| AGCUUCGAAGGAUAUCCAGGUCCAGACAUGAGGAUCACCCAUGUGGUGAAGACGUUACCCGGAGAAGGUUGUGAGU |  |  | 70.5 nM | 61.7 nM |
| GGGUACAUGGGAGGAUAUCAUGUAAAUACAUGAGGAUCACCCAUGUCGAUGGAGACAUCGGAGAUUGAGAAGGCCGAUGUACCG | 21.1 nM | 37.8 nM |  |  |
| UUCGUGCAGCUUUGCUGUACGCGUACAUGAGGAUCACCCAUGUAGGAUAUGGUAGGCUUUGCUUACUAGAAGGAUAGUGUGAUU |  |  | 118 nM | 81.8 nM |
| UUUUUACAUGAGGAUCACCCAUGUCAGGAUAUCAUUAUAUUUUAUUAUUUUAUUUAUAUGAGAAGGGACUAUUA |  |  | 87.7 nM | 60.1 nM |
| AACAGUACAGGAUAUACAUGAGGAUCACCCAUGUGAUAUUUAAGUGGCGUACCACAAAGUAGAAGGGUACUGGA |  |  | 21.9 nM | 85.6 nM |
